Assays:
CTSB = CTSB (Mus musculus, UniProt P10605); test: Cathepsin activity in lysates of treated 4T1 cells, substrate Z-Arg-Arg-AMC; assay type: cell-based, murine; conditions: 1 μM, 4 h, then 1 h, relative to vehicle control
Outline: (§1)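 4T1 cells were given vehicle, 1 μM test compound, or 1 μM E64d (permeable positive control) for 4 h. Medium was then replaced, and cells received green light (520–525 nm) for 10 min or were kept dark, then incubated 1 h. Substrate 100 μM final; AMC fluorescence (ex 360/em 430 nm) read every 30 s for 5 min at 37 °C; % activity vs vehicle.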

cysteine cathepsins = test: Cathepsin activity in lysates of treated 4T1 cells, substrate Z-Phe-Arg-AMC; assay type: cell-based, murine; conditions: 1 μM, 4 h, then 1 h, relative to vehicle control
Outline: as §1

[1] = Preliminary phototoxicity screen with green light; assay type: cell-based; conditions: green light (520–525 nm); data not shown

Sequence of CTSB (P10605 80-339): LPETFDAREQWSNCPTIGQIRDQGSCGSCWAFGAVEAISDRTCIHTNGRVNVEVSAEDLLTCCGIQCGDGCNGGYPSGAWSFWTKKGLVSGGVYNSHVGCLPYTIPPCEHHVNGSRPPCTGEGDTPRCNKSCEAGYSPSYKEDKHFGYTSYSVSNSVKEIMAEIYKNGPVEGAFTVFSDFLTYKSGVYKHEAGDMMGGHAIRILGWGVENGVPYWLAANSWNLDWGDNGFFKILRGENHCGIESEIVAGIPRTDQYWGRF

| Compound | Percent activity of cysteine cathepsins, substrate Z-Arg-Arg-AMC, Dark (CTSB; dark) [%] | Percent activity of cysteine cathepsins, substrate Z-Arg-Arg-AMC, Light (CTSB; green light 10 min) [%] | Percent activity of cysteine cathepsins, substrate Z-Phe-Arg-AMC, Dark (cysteine cathepsins; dark) [%] | Percent activity of cysteine cathepsins, substrate Z-Phe-Arg-AMC, Light (cysteine cathepsins; green light 10 min) [%] | phototoxicity in preliminary screen [1] |
| --- | --- | --- | --- | --- | --- |
| CCOC(=O)[C@H]1O[C@@H]1C(=O)N[C@@H](CC(C)C)C(=O)NCCC(C)C [Compound E64d] | <5 | <5 | 18 ± 4 | 21 ± 4 | – |
| [Ru(dppn)(dqpy)-(py)](PF6)2 | – | – | – | – | showed phototoxicity |

Source: publication PMC11066580 (Inorganic chemistry, 2024)
